Data reported in article PMC9116722 (Cancer chemotherapy and pharmacology, 2022).

Assay: Adverse events
Assay type: in vivo, human
Summary of the method: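 Patients with germline BRCA-mutated cancers, or BRCA-wildtype TNBC or platinum-refractory ovarian cancer, took oral drug continuously twice daily in 28-day cycles. There were nine dose levels from 50 to 500 mg BID under 3+3 escalation, run separately per cohort after the first DLT. Toxicities were graded by CTCAE v4.0, with DLTs assessed during cycle 1.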

C[C@]1(c2nc3c(C(N)=O)cccc3[nH]2)CCCN1 [veliparib]
Hypophosphatemia, Grade 2 (BRCAmut and BRCAwt combined): 4 (4) number of patients (%) | Hypophosphatemia, Grade 3 (BRCAmut and BRCAwt combined): 2 (2) number of patients (%) | Hypophosphatemia, Grade 4 (BRCAmut and BRCAwt combined): 0 (0) number of patients (%) | Insomnia, Any Grade (BRCAmut and BRCAwt combined): 7 (7) number of patients (%) | Insomnia, Grade 1 (BRCAmut and BRCAwt combined): 6 (6) number of patients (%) | Insomnia, Grade 2 (BRCAmut and BRCAwt combined): 1 (1) number of patients (%) | Insomnia, Grade 3 (BRCAmut and BRCAwt combined): 0 (0) number of patients (%) | Insomnia, Grade 4 (BRCAmut and BRCAwt combined): 0 (0) number of patients (%) | Lymphocyte count decreased, Any Grade (BRCAmut and BRCAwt combined): 37 (38) number of patients (%) | Lymphocyte count decreased, Grade 1 (BRCAmut and BRCAwt combined): 7 (7) number of patients (%) | Lymphocyte count decreased, Grade 2 (BRCAmut and BRCAwt combined): 15 (15) number of patients (%) | Lymphocyte count decreased, Grade 3 (BRCAmut and BRCAwt combined): 14 (14) number of patients (%) | Lymphocyte count decreased, Grade 4 (BRCAmut and BRCAwt combined): 1 (1) number of patients (%) | Myalgia, Any Grade (BRCAmut and BRCAwt combined): 5 (5) number of patients (%) | Myalgia, Grade 1 (BRCAmut and BRCAwt combined): 4 (4) number of patients (%) | Myalgia, Grade 2 (BRCAmut and BRCAwt combined): 1 (1) number of patients (%) | Myalgia, Grade 3 (BRCAmut and BRCAwt combined): 0 (0) number of patients (%) | Myalgia, Grade 4 (BRCAmut and BRCAwt combined): 0 (0) number of patients (%) | Nausea, Any Grade (BRCAmut and BRCAwt combined): 64 (65) number of patients (%) | Nausea, Grade 1 (BRCAmut and BRCAwt combined): 42 (43) number of patients (%) | Nausea, Grade 2 (BRCAmut and BRCAwt combined): 20 (20) number of patients (%) | Nausea, Grade 3 (BRCAmut and BRCAwt combined): 2 (2) number of patients (%) | Nausea, Grade 4 (BRCAmut and BRCAwt combined): 0 (0) number of patients (%) | Neutrophil count decreased, Any Grade (BRCAmut and BRCAwt combined): 17 (17) number of patients (%) | Neutrophil count decreased, Grade 1 (BRCAmut and BRCAwt combined): 13 (13) number of patients (%) | Neutrophil count decreased, Grade 2 (BRCAmut and BRCAwt combined): 4 (4) number of patients (%) | Neutrophil count decreased, Grade 3 (BRCAmut and BRCAwt combined): 0 (0) number of patients (%) | Neutrophil count decreased, Grade 4 (BRCAmut and BRCAwt combined): 0 (0) number of patients (%) | Platelet count decreased, Any Grade (BRCAmut and BRCAwt combined): 18 (18) number of patients (%) | Platelet count decreased, Grade 1 (BRCAmut and BRCAwt combined): 14 (14) number of patients (%) | Platelet count decreased, Grade 2 (BRCAmut and BRCAwt combined): 3 (3) number of patients (%) | Platelet count decreased, Grade 3 (BRCAmut and BRCAwt combined): 0 (0) number of patients (%) | Platelet count decreased, Grade 4 (BRCAmut and BRCAwt combined): 1 (1) number of patients (%) | Vomiting, Any Grade (BRCAmut and BRCAwt combined): 32 (33) number of patients (%) | Vomiting, Grade 1 (BRCAmut and BRCAwt combined): 25 (26) number of patients (%) | Vomiting, Grade 2 (BRCAmut and BRCAwt combined): 7 (7) number of patients (%) | White blood cell decreased, Any Grade (BRCAmut and BRCAwt combined): 27 (28) number of patients (%) | White blood cell decreased, Grade 1 (BRCAmut and BRCAwt combined): 20 (20) number of patients (%) | White blood cell decreased, Grade 2 (BRCAmut and BRCAwt combined): 7 (7) number of patients (%) | White blood cell decreased, Grade 3 (BRCAmut and BRCAwt combined): 0 (0) number of patients (%) | White blood cell decreased, Grade 4 (BRCAmut and BRCAwt combined): 0 (0) number of patients (%) | grade 3/4 decreased lymphocyte count (BRCAmut group): 14% | incidence of grade 3/4 toxicity (BRCAmut group): 24% | Abdominal pain, Grade 3 (BRCAmut, DL1 50/50 mg AM/PM): 0 number of patients (%) | Alkaline phosphatase increased, Grade 3 (BRCAmut, DL1 50/50 mg AM/PM): 1 (14) number of patients (%) | Anemia, Grade 3 (BRCAmut, DL1 50/50 mg AM/PM): 0 number of patients (%) | Anemia, Grade 4 (BRCAmut, DL1 50/50 mg AM/PM): 0 number of patients (%) | Any Grade 3/4 toxicity (BRCAmut, DL1 50/50 mg AM/PM): 1 (14) number of patients (%) | Any Grade 3 toxicity (BRCAmut, DL1 50/50 mg AM/PM): 1 (14) number of patients (%) | Any Grade 4 toxicity (BRCAmut, DL1 50/50 mg AM/PM): 0 number of patients (%) | Appendicitis, Grade 3 (BRCAmut, DL1 50/50 mg AM/PM): 0 number of patients (%) | Aspartate aminotransferase increased, Grade 3 (BRCAmut, DL1 50/50 mg AM/PM): 1 (14) number of patients (%) | Dehydration, Grade 3 (BRCAmut, DL1 50/50 mg AM/PM): 0 number of patients (%) | Dyspnea, Grade 4 (BRCAmut, DL1 50/50 mg AM/PM): 0 number of patients (%) | Fatigue, Grade 3 (BRCAmut, DL1 50/50 mg AM/PM): 0 number of patients (%) | Headache, Grade 3 (BRCAmut, DL1 50/50 mg AM/PM): 0 number of patients (%) | Hypophosphatemia, Grade 3 (BRCAmut, DL1 50/50 mg AM/PM): 0 number of patients (%) | Lymphocyte count decreased, Grade 3 (BRCAmut, DL1 50/50 mg AM/PM): 0 number of patients (%) | Lymphocyte count decreased, Grade 4 (BRCAmut, DL1 50/50 mg AM/PM): 0 number of patients (%) | Nausea, Grade 3 (BRCAmut, DL1 50/50 mg AM/PM): 0 number of patients (%) | Platelet count decreased, Grade 4 (BRCAmut, DL1 50/50 mg AM/PM): 0 number of patients (%) | Thromboembolic event, Grade 3 (BRCAmut, DL1 50/50 mg AM/PM): 0 number of patients (%) | Thromboembolic event, Grade 4 (BRCAmut, DL1 50/50 mg AM/PM): 0 number of patients (%) | Urinary tract infection, Grade 3 (BRCAmut, DL1 50/50 mg AM/PM): 0 number of patients (%) | Abdominal pain, Grade 3 (BRCAmut, DL2 100/50 mg AM/PM): 0 number of patients (%) | Alkaline phosphatase increased, Grade 3 (BRCAmut, DL2 100/50 mg AM/PM): 0 number of patients (%) | Anemia, Grade 3 (BRCAmut, DL2 100/50 mg AM/PM): 0 number of patients (%) | Anemia, Grade 4 (BRCAmut, DL2 100/50 mg AM/PM): 0 number of patients (%) | Any Grade 3/4 toxicity (BRCAmut, DL2 100/50 mg AM/PM): 1 (33) number of patients (%) | Any Grade 3 toxicity (BRCAmut, DL2 100/50 mg AM/PM): 0 number of patients (%) | Any Grade 4 toxicity (BRCAmut, DL2 100/50 mg AM/PM): 1 (33) number of patients (%) | Appendicitis, Grade 3 (BRCAmut, DL2 100/50 mg AM/PM): 0 number of patients (%) | Aspartate aminotransferase increased, Grade 3 (BRCAmut, DL2 100/50 mg AM/PM): 0 number of patients (%) | Dehydration, Grade 3 (BRCAmut, DL2 100/50 mg AM/PM): 0 number of patients (%) | Dyspnea, Grade 4 (BRCAmut, DL2 100/50 mg AM/PM): 0 number of patients (%) | Fatigue, Grade 3 (BRCAmut, DL2 100/50 mg AM/PM): 0 number of patients (%) | Headache, Grade 3 (BRCAmut, DL2 100/50 mg AM/PM): 0 number of patients (%) | Hypophosphatemia, Grade 3 (BRCAmut, DL2 100/50 mg AM/PM): 0 number of patients (%) | Lymphocyte count decreased, Grade 3 (BRCAmut, DL2 100/50 mg AM/PM): 0 number of patients (%) | Lymphocyte count decreased, Grade 4 (BRCAmut, DL2 100/50 mg AM/PM): 0 number of patients (%) | Nausea, Grade 3 (BRCAmut, DL2 100/50 mg AM/PM): 0 number of patients (%) | Platelet count decreased, Grade 4 (BRCAmut, DL2 100/50 mg AM/PM): 0 number of patients (%) | Thromboembolic event, Grade 3 (BRCAmut, DL2 100/50 mg AM/PM): 0 number of patients (%) | Thromboembolic event, Grade 4 (BRCAmut, DL2 100/50 mg AM/PM): 1 (33) number of patients (%) | Urinary tract infection, Grade 3 (BRCAmut, DL2 100/50 mg AM/PM): 0 number of patients (%) | Abdominal pain, Grade 3 (BRCAmut, DL3 100/100 mg AM/PM): 0 number of patients (%) | Alkaline phosphatase increased, Grade 3 (BRCAmut, DL3 100/100 mg AM/PM): 0 number of patients (%)
